Consider six molecules from ChEMBL document CHEMBL1649460, “Integron mobilization unit as a source of mobility of antibiotic resistance genes” (2009).

≈ marks a conversion by molar mass, not a printed value.

Experiment [1] has as its system Escherichia coli. Description: Antimicrobial activity against Escherichia coli J53 harboring pCHE-B plasmid expressing blaSHV-5 gene by agar dilution method. Type of experiment: functional. For orientation: In agar dilution the substance is mixed into plates at graded concentrations.
The subject of experiment [2] is Enterobacter cloacae. Description: Antimicrobial activity against Enterobacter cloacae CHE-2 harboring blaGES-5 and blaSHV-5 gene by agar dilution method. It is filed as functional. The gist of the method:
(§1)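 MICs by agar dilution, with β-lactams tested alone. Colistin was the exception, read by Etest strip. Results interpreted according to CLSI guidelines.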

Experiment [3] concerns Pseudomonas aeruginosa. Description: Antimicrobial activity against Pseudomonas aeruginosa PU21 harboring pCHE-A plasmid expressing blaGES-5 gene by agar dilution in presence of beta-lactamase inhibitor clavulanic acid. Type of experiment: functional. In a few lines: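 MICs by agar dilution. Beta-lactams tested alone and with clavulanic acid held at a fixed 4 µg/ml. Results were interpreted against CLSI guidelines.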

Experiment [4] deals with Pseudomonas aeruginosa. Description: Antimicrobial activity against Pseudomonas aeruginosa PU21 harboring pCHE-A plasmid expressing blaGES-5 gene by agar dilution method. It is filed as functional. In a few lines:
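Natural plasmid pCHE-A was electrotransformed into electrocompetent P. aeruginosa PU21, and transformants were selected on agar with ticarcillin 100 µg/ml. MICs by agar dilution, with β-lactams tested alone; colistin by Etest. Interpreted per CLSI.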

The test system of experiment [5] is Pseudomonas aeruginosa. Description: Antimicrobial activity against Pseudomonas aeruginosa PU21 by agar dilution in presence of beta-lactamase inhibitor clavulanic acid. It is filed as functional. The gist of the method:
(§2)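 Agar dilution MICs of β-lactams, each tested with clavulanic acid held at a fixed 4 µg/ml. Results interpreted according to CLSI guidelines.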

Experiment [6] deals with Escherichia coli. Briefly: Antimicrobial activity against Escherichia coli J53 harboring pCHE-B plasmid expressing blaSHV-5 gene by agar dilution in presence of beta-lactamase inhibitor clavulanic acid.
In experiment [7] the test system is Escherichia coli. Description: Antimicrobial activity against Escherichia coli J53 harboring pCHE-A plasmid expressing blaGES-5 gene by agar dilution method. It is filed as functional.
The subject of experiment [8] is Enterobacter cloacae. Briefly: Antimicrobial activity against Enterobacter cloacae CHE-2 harboring blaGES-5 and blaSHV-5 gene by agar dilution in presence of beta-lactamase inhibitor clavulanic acid. Type of experiment: functional. In a few lines: as §2
The test system of experiment [9] is Escherichia coli. Briefly: Antimicrobial activity against Escherichia coli J53 by agar dilution in presence of beta-lactamase inhibitor clavulanic acid.
Experiment [10] has as its system Pseudomonas aeruginosa. Description: Antimicrobial activity against Pseudomonas aeruginosa PU21 by agar dilution method. Type of experiment: functional. In a few lines:
as §1

The test system of experiment [11] is Escherichia coli. Briefly: Antimicrobial activity against Escherichia coli J53 harboring pCHE-A plasmid expressing blaGES-5 gene by agar dilution in presence of beta-lactamase inhibitor clavulanic acid.
Experiment [12] has as its system Escherichia coli. Description: Antimicrobial activity against Escherichia coli J53 by agar dilution method. Type of experiment: functional. The gist of the method:
as §1

In general, MIC refers to the lowest concentration that inhibits growth of the organism. For `CC(C)(O/N=C(\C(=O)N[C@@H]1C(=O)N2C(C(=O)[O-])=C(C[n+]3ccccc3)CS[C@H]12)c1csc(N)n1)C(=O)O` [CEFTAZIDIME], the MIC in experiment [1] was 256 µg/mL (≈ 468 µM); in experiment [2] it was above 512 µg/mL; in experiment [3] it was 64 µg/mL; in [4] it was 256 µg/mL (≈ 468 µM); in experiment [5], 1 µg/mL; in experiment [6] it was 4 µg/mL. Besides, the MIC in experiment [7] is 128 µg/mL (≈ 234 µM); in experiment [8] it was 256 µg/mL; in [9], 0.06 µg/mL; in experiment [10], 1 µg/mL (≈ 1.83 µM); in experiment [11] it was 16 µg/mL; in experiment [12], 0.06 µg/mL (≈ 0.11 µM).
On to `CO[C@@]1(NC(=O)Cc2cccs2)C(=O)N2C(C(=O)O)=C(COC(N)=O)CS[C@@H]21` [CEFOXITIN], for which the MIC was 4 µg/mL (≈ 9.36 µM) in [1]; above 512 µg/mL in experiment [2]; 128 µg/mL (≈ 299 µM) in experiment [7]; above 512 µg/mL in experiment [10]; 4 µg/mL (≈ 9.36 µM) in experiment [12].
On to `C[C@@H](O)[C@H]1C(=O)N2C(C(=O)O)=C(S[C@@H]3CN[C@H](C(=O)Nc4cccc(C(=O)O)c4)C3)[C@H](C)[C@H]12` [ERTAPENEM], for which the MIC was 0.06 µg/mL (≈ 0.126 µM) in experiment [1]; above 32 µg/mL in [2]; above 32 µg/mL in [4]; 0.12 µg/mL (≈ 0.252 µM) in experiment [7]; 8 µg/mL (≈ 16.8 µM) in experiment [10]; 0.03 µg/mL (≈ 0.0631 µM) in [12].
For the molecule `C[C@@H](O)[C@H]1C(=O)N2C(C(=O)O)=C(SCCNC=N)C[C@H]12` [IMIPENEM ANHYDROUS], the MIC was 0.06 µg/mL (≈ 0.2 µM) in [1]; above 32 µg/mL in [2]; 16 µg/mL (≈ 53.4 µM) in [4]; 1 µg/mL (≈ 3.34 µM) in experiment [7]; 2 µg/mL (≈ 6.68 µM) in experiment [10].
With `CC1(C)S[C@@H]2[C@H](NC(=O)[C@H](N)c3ccc(O)cc3)C(=O)N2[C@H]1C(=O)O` [AMOXICILLIN], the MIC in experiment [1] is above 512 µg/mL; in [2], above 512 µg/mL; in experiment [5], above 512 µg/mL; in experiment [6], 4 µg/mL; in [7] it was above 512 µg/mL; in [8] it was above 256 µg/mL. Also, the MIC was 2 µg/mL in experiment [9], above 512 µg/mL in experiment [10], 16 µg/mL in experiment [11] and 2 µg/mL (≈ 5.47 µM) in experiment [12].
For the molecule `C[C@@H](O)[C@H]1C(=O)N2C(C(=O)O)=C(S[C@@H]3CN[C@H](C(=O)N(C)C)C3)[C@H](C)[C@H]12` [MEROPENEM], the MIC in [1] is 0.06 µg/mL (≈ 0.156 µM); in [2], above 32 µg/mL; in experiment [4] it was above 32 µg/mL; in [7] it was 0.25 µg/mL (≈ 0.652 µM); in experiment [10] it was 0.5 µg/mL (≈ 1.3 µM); in [12], 0.03 µg/mL (≈ 0.0782 µM).
